Measured values as given in ChEMBL document CHEMBL2321793, “Discovery of a novel broad-spectrum antifungal agent derived from albaconazole” (ACS Med Chem Lett, 2013).
Values after ≈ are worked out from the molar mass of the structure shown.

Legend:
[1] = system: Aspergillus fumigatus; experiment: Antifungal activity against Aspergillus fumigatus ASFU7 after 48 hrs by M38 method; format: functional; conditions: ASFU7, 48 h
[2] = system: Candida parapsilosis; experiment: Antifungal activity against acquired-resistant Candida parapsilosis CAPA2 after 24 hrs by spectrofluorometric analysis; format: functional; conditions: Lodderomyces parapsilosis, CAPA2, 24 h
[3] = system: Candida parapsilosis; experiment: Antifungal activity against acquired-resistant Candida parapsilosis CAPA1 after 24 hrs by spectrofluorometric analysis; format: functional; conditions: Lodderomyces parapsilosis, CAPA1, 24 h
[4] = system: Nakaseomyces glabratus; experiment: Antifungal activity against Candida glabrata CAGL2 after 24 hrs by spectrofluorometric analysis; format: functional; conditions: CAGL2, 24 h
[5] = system: Pichia kudriavzevii; experiment: Antifungal activity against Candida krusei CAKR8 after 24 hrs by spectrofluorometric analysis; format: functional; conditions: CAKR8, 24 h
[6] = system: Pichia kudriavzevii; experiment: Antifungal activity against Candida krusei CAKR7 after 24 hrs by spectrofluorometric analysis; format: functional; conditions: CAKR7, 24 h
[7] = system: Candida albicans; experiment: Antifungal activity against fluconazole-resistant Candida albicans DSY292 after 24 hrs by spectrofluorometric analysis; format: functional; conditions: DSY292, 24 h
[8] = system: Candida albicans; experiment: Antifungal activity against fluconazole-susceptible Candida albicans CAAL97 after 24 hrs by spectrofluorometric analysis; format: functional; conditions: CAAL97, 24 h
[9] = system: Candida albicans; experiment: Antifungal activity against fluconazole-susceptible Candida albicans CAAL93 after 24 hrs by spectrofluorometric analysis; format: functional; conditions: CAAL93, 24 h
[10] = system: Candida albicans; experiment: Antifungal activity against fluconazole-resistant Candida albicans DSY735 after 24 hrs by spectrofluorometric analysis; format: functional; conditions: DSY735, 24 h
[11] = system: Candida albicans; experiment: Antifungal activity against fluconazole-susceptible Candida albicans CAAL93 infected in Swiss mouse assessed as host survival at 15 mg/kg, po qd for 5 days measured after 13 days; format: functional
In short: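 Transiently neutropenic Swiss mice were infected intravenously with C. albicans CAAL93 blastoconidia. Oral dosing began 1 h post-infection at 15 mg/kg body weight, in 5% DMSO, once daily for 5 consecutive days. Controls received 100 μL 0.9% saline with 5% DMSO. The read-out was survival rate on day 13 after infection, compared by log-rank test.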

[12] = target: T1, Lanosterol 14-alpha demethylase (Candida albicans (strain SC5314 / ATCC MYA-2876) (Yeast), UniProt P10613); experiment: Inhibition of CYP51 in fluconazole-susceptible Candida albicans CAAL93 assessed as ergosterol level after 2 hrs
T1 sequence (P10613 whole entry): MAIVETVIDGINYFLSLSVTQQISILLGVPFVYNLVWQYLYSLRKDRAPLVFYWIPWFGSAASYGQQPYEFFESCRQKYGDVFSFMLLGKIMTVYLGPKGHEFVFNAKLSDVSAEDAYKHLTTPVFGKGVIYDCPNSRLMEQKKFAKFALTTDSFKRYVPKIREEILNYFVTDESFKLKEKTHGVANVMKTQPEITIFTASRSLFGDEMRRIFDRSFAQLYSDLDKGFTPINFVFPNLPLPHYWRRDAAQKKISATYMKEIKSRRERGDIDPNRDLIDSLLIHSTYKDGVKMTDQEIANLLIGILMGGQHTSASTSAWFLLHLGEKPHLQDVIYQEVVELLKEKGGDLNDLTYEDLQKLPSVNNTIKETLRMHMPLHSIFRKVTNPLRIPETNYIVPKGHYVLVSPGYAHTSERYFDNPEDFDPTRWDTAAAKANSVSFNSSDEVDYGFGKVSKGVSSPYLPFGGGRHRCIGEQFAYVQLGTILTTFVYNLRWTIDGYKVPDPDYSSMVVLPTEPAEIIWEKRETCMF

[13] = target: T1, Lanosterol 14-alpha demethylase; experiment: Inhibition of CYP51 in fluconazole-susceptible Candida albicans CAAL93 assessed as ergosterol level at 22 ng/mL after 2 hrs; set-up: scale not given: the % may be the effect or the level left
[14] = target: T1, Lanosterol 14-alpha demethylase; experiment: Inhibition of CYP51 in fluconazole-susceptible Candida albicans CAAL93 assessed as ergosterol level at 4.5 ng/mL after 2 hrs; set-up: scale not given: the % may be the effect or the level left
[15] = target: T1, Lanosterol 14-alpha demethylase; experiment: Inhibition of CYP51 in fluconazole-susceptible Candida albicans CAAL93 assessed as 14-methyl-3,6-diol level at 22 ng/mL after 2 hrs; set-up: scale not given: the % may be the effect or the level left
[16] = target: T1, Lanosterol 14-alpha demethylase; experiment: Inhibition of CYP51 in fluconazole-susceptible Candida albicans CAAL93 assessed as 14-methylepisterol level at 22 ng/mL after 2 hrs; set-up: scale not given: the % may be the effect or the level left
[17] = target: T1, Lanosterol 14-alpha demethylase; experiment: Inhibition of CYP51 in fluconazole-susceptible Candida albicans CAAL93 assessed as 14-methylepisterol level at 4.5 ng/mL after 2 hrs; set-up: scale not given: the % may be the effect or the level left
[18] = target: T1, Lanosterol 14-alpha demethylase; experiment: Inhibition of CYP51 in fluconazole-susceptible Candida albicans CAAL93 assessed as 14-methyfecosterol level at 22 ng/mL after 2 hrs; set-up: scale not given: the % may be the effect or the level left
[19] = target: T1, Lanosterol 14-alpha demethylase; experiment: Inhibition of CYP51 in fluconazole-susceptible Candida albicans CAAL93 assessed as 14-methyfecosterol level at 4.5 ng/mL after 2 hrs; set-up: scale not given: the % may be the effect or the level left
[20] = target: T1, Lanosterol 14-alpha demethylase; experiment: Inhibition of CYP51 in fluconazole-susceptible Candida albicans CAAL93 assessed as episterol level at 4.5 ng/mL after 2 hrs; set-up: scale not given: the % may be the effect or the level left
[21] = target: T1, Lanosterol 14-alpha demethylase; experiment: Inhibition of CYP51 in fluconazole-susceptible Candida albicans CAAL93 assessed as zymosterol level at 4.5 ng/mL after 2 hrs; set-up: scale not given: the % may be the effect or the level left
[22] = target: T1, Lanosterol 14-alpha demethylase; experiment: Inhibition of CYP51 in fluconazole-susceptible Candida albicans CAAL93 assessed as eburicol level at 22 ng/mL after 2 hrs; set-up: scale not given: the % may be the effect or the level left
[23] = target: T1, Lanosterol 14-alpha demethylase; experiment: Inhibition of CYP51 in fluconazole-susceptible Candida albicans CAAL93 assessed as eburicol level at 4.5 ng/mL after 2 hrs; set-up: scale not given: the % may be the effect or the level left
[24] = target: T1, Lanosterol 14-alpha demethylase; experiment: Inhibition of CYP51 in fluconazole-susceptible Candida albicans CAAL93 assessed as lanosterol level at 22 ng/mL after 2 hrs; set-up: scale not given: the % may be the effect or the level left
[25] = target: T1, Lanosterol 14-alpha demethylase; experiment: Inhibition of CYP51 in fluconazole-susceptible Candida albicans CAAL93 assessed as lanosterol level at 4.5 ng/mL after 2 hrs; set-up: scale not given: the % may be the effect or the level left
[26] = Antifungal activity against Rhizomucor pusillus RHPU1 after 48 hrs by broth microdilution test; format: functional
[27] = Antifungal activity against Scedosporium sp. SCSP1 after 48 hrs by broth microdilution test; format: functional
[28] = system: Aspergillus fumigatus; experiment: Antifungal activity against Aspergillus fumigatus ASFU23 after 48 hrs by M38 method; format: functional; conditions: ASFU23, 48 h
[29] = system: Aspergillus fumigatus; experiment: Antifungal activity against Aspergillus fumigatus ASFU19 after 48 hrs by M38 method; format: functional; conditions: ASFU19, 48 h
[30] = system: Aspergillus fumigatus; experiment: Antifungal activity against Aspergillus fumigatus ASFU20 after 48 hrs by M38 method; format: functional; conditions: ASFU20, 48 h
[31] = system: Aspergillus fumigatus; experiment: Antifungal activity against Aspergillus fumigatus ASFU17 after 48 hrs by M38 method; format: functional; conditions: ASFU17, 48 h
[32] = system: Aspergillus fumigatus; experiment: Antifungal activity against Aspergillus fumigatus ASFU13 after 48 hrs by M38 method; format: functional; conditions: ASFU13, 48 h
[33] = system: Rhizomucor miehei; experiment: Antifungal activity against Rhizomucor miehei RHMI1 after 48 hrs by broth microdilution test

Row | Compound | MIC [1] [µg/mL] | MIC [2] [µg/mL] | MIC [3] [µg/mL] | MIC [4] [µg/mL] | MIC [5] [µg/mL] | MIC [6] [µg/mL] | MIC [7] [µg/mL] | MIC [8] [µg/mL] | MIC [9] [µg/mL] | MIC [10] [µg/mL] | MIC [26] [µg/mL] | MIC [27] [µg/mL] | MIC [28] [µg/mL] | MIC [29] [µg/mL] | MIC [30] [µg/mL] | MIC [31] [µg/mL] | MIC [32] [µg/mL] | MIC [33] [µg/mL] | other results
1 | C[C@@H](n1cnc2ccc3ncsc3c2c1=O)[C@](O)(Cn1cncn1)c1ccc(F)cc1F | > 43 | < 0.001 | 0.006 (≈ 0.0132 µM) | 0.095 (≈ 0.209 µM) | 2.5 (≈ 5.5 µM) | 5 (≈ 11 µM) | 5 (≈ 11 µM) | < 0.001 | 0.003 (≈ 0.0066 µM) | 1.43 (≈ 3.15 µM) | – | – | – | – | – | – | – | – | –
2 | C[C@@H](n1cnc2cc3scnc3cc2c1=O)[C@](O)(Cn1cncn1)c1ccc(F)cc1F | 0.28 (≈ 0.616 µM) | 0.127 (≈ 0.279 µM) | 0.013 (≈ 0.0286 µM) | 0.068 (≈ 0.15 µM) | < 0.005 | 0.182 (≈ 0.4 µM) | 0.94 (≈ 2.07 µM) | < 0.001 | 0.011 (≈ 0.0242 µM) | 0.118 (≈ 0.26 µM) | 1 (≈ 2.2 µM) | 1 (≈ 2.2 µM) | 0.27 (≈ 0.594 µM) | 2.1 (≈ 4.62 µM) | 4.5 (≈ 9.9 µM) | 2.2 (≈ 4.84 µM) | 3.1 (≈ 6.82 µM) | 2 (≈ 4.4 µM) | survival at 15 mg/kg [11]: 75%; inhibition (INH) [12]: Dose-dependent effect; Activity [13]: 5.4%; Activity [14]: 51.1%; Activity [15]: 5.4%; Activity [16]: 15.7%; Activity [17]: 5.9%; Activity [18]: 11.4%; Activity [19]: 3.8%; Activity [20]: 2.9%; Activity [21]: 2%; Activity [22]: 20.4%; Activity [23]: 4.4%; Activity [24]: 41.6%; Activity [25]: 29.9%
3 | C[C@@H](n1cnc2cc(Cl)ccc2c1=O)[C@](O)(Cn1cncn1)c1ccc(F)cc1F [ALBACONAZOLE] | 0.23 (≈ 0.533 µM) | 0.011 (≈ 0.0255 µM) | 0.018 (≈ 0.0417 µM) | 0.065 (≈ 0.151 µM) | 0.005 (≈ 0.0116 µM) | 0.022 (≈ 0.0509 µM) | < 0.043 | < 0.001 | 0.003 (≈ 0.00695 µM) | 0.063 (≈ 0.146 µM) | 0.5 (≈ 1.16 µM) | 0.5 (≈ 1.16 µM) | 0.22 (≈ 0.509 µM) | 2 (≈ 4.63 µM) | 1.2 (≈ 2.78 µM) | 2.1 (≈ 4.86 µM) | 1.1 (≈ 2.55 µM) | 1 (≈ 2.32 µM) | –
4 | OC(Cn1cncn1)(Cn1cncn1)c1ccc(F)cc1F [FLUCONAZOLE] | – | > 30 | > 30 | 7.7 (≈ 25.1 µM) | 12.9 (≈ 42.1 µM) | > 30 | 21 (≈ 68.6 µM) | 0.018 (≈ 0.0588 µM) | 0.062 (≈ 0.202 µM) | 11 (≈ 35.9 µM) | – | – | – | – | – | – | – | – | –
5 | CCC(C)n1ncn(-c2ccc(N3CCN(c4ccc(OCC5COC(Cn6cncn6)(c6ccc(Cl)cc6Cl)O5)cc4)CC3)cc2)c1=O (centres undefined) [ITRACONAZOLE] | 0.42 (≈ 0.595 µM) | – | – | – | – | – | – | – | – | – | – | – | > 71 | > 71 | > 71 | > 71 | > 71 | – | –
6 | C[C@@H](c1ncncc1F)[C@](O)(Cn1cncn1)c1ccc(F)cc1F [VORICONAZOLE] | 0.15 (≈ 0.429 µM) | 0.905 (≈ 2.59 µM) | 0.925 (≈ 2.65 µM) | 0.061 (≈ 0.175 µM) | < 0.003 | 0.549 (≈ 1.57 µM) | 1.1 (≈ 3.15 µM) | < 0.003 | 0.005 (≈ 0.0143 µM) | 0.101 (≈ 0.289 µM) | 2 (≈ 5.73 µM) | 0.125 (≈ 0.358 µM) | 0.18 (≈ 0.515 µM) | 3 (≈ 8.59 µM) | < 0.35 | 0.25 (≈ 0.716 µM) | < 0.35 | 8 (≈ 22.9 µM) | –
